Measurements: paper PMC7610841 (Nature, 2020)

Columns and labels:
GFP-Wingless [1] = assay: Solubilisation of GFP-Wingless in serum-free S2 cell medium; assay type: cell-based, Drosophila; conditions: conditioned medium from S2 cells expressing Dlp^ΔGPI-V5 added to S2 cells expressing GFP-Wingless, 12hrs, concentrated 20-fold, Western blot
GFP-Wingless [2] = assay: Colocalisation with morphotrap-enriched GFP-Wingless in wing discs; assay type: in vivo, Drosophila; conditions: n=4 (Dlp^ΔGPI-V5), n=13 (ApoL), n=10 (Hrs)
In short: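 For ApoL and Hrs, morphotrap is driven by dpp-Gal4 and the endogenous proteins are immunostained. For Dlp ΔGPI-V5, morphotrap is driven by dpp-LexA and Dlp by wg-Gal4, limited to 24 h with Gal80ts (18°C rearing, 29°C shift). Confocal imaging; colocalisation scored where domains intersect; SD; three repeats.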

Wingless = conditions: ref [13],[14]; cited from earlier work

B1: Dlp^ΔGPI: secreted form of Dlp lacking its membrane anchor, amino acids 53-723 (protein)
chain: PQVAALAAPNPAGGVAGSSIIDQFSPNCSAVTHIFQARGIDAIEIPQKPSNERVLRYCESPSVGTCCTYNMETRMAMQSRQQLEGHTKDQISRMSGILGSKATKFKDIFTALLKESRTQFNSMFIRTYGVIYERNSYVFSDLFKELETYFANGRVDLLEVMDKFFNTLYQKMFTVLNTQYTFDENYMRCVSEHMKELKPFGDVPDKLSVQIKRSFVATRTYGQALTTASEVAKKVLNVRLNADCTGALTKMQHCGACKGYTEKPCTNYCVNVIKGCLHYQHEFDSEWENFAMAMDKVAERLLGSFNIVMVVEPLNIKISEAIMNFQDSGQDITNRVFQGCGRPKLKKMKRSISPKLQGVQILNARSPVEADTLDIDETLDEAIVLRERRAAEPGSQETSAQQSQEQGVGKSGNGGGGGGGNNRRQQQRRKQQQQRRKQQNNRDDNDDDDNESGGGREPILDRIVRDIRQRVKDYKKFWSNLPHSVCSNEDIASSSDVDGMCWNGHTIDRYMHSITTEHGSNPEFTGNPASTKQTAQMASQLSHLKNAIVHLRNAYNGQDVEWSEQEELPYAGSGAGSGSGSEDDEDDDEGSGLGPFEPSHKPDVERPSVDADNDDDEDAGGRGHMPTHTSRPTSGVDDKNPLIHTTHFDQDHNDLDEDHRQLDEDEDTDAG
modifications: left off: V5, C-terminal, kept
GFP-Wingless [1]
  solubilisation of GFP-Wingless, added conditioned medium: A similar effect was seen
GFP-Wingless [1]; listed as Dlp^ΔGPI-V5
  solubilisation of GFP-Wingless, added conditioned medium: stabilises GFP-Wingless in solution
GFP-Wingless [2]
  colocalisation with morphotrap-enriched GFP-Wingless: colocalizes
Wingless
  binding to Wingless: known to bind Wingless
